Drawing on ChEMBL document CHEMBL1147244, “Constituents of the Vietnamese medicinal plant Streptocaulon juventas and their antiproliferative activity against the human HT-1080 fibrosarcoma cell line” (J Nat Prod, 2003), this text covers IC50 for 18 compounds.

The assay has as its system HT-1080. In words: Antiproliferative activity against human HT1080 cells after 72 hrs by MTT assay. In kind it is functional, cell-based. To be noted: HT-1080, 72 h. The method, boiled down:
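HT-1080 fibrosarcoma cells were grown in EME medium with 10% heat-inactivated FCS and 2 mM glutamine at 37 °C, 5% CO2. Cells were seeded at 2 × 10³ per well and left 24 h to attach. Samples were dissolved in DMSO/PBS, with final DMSO below 0.25%, and added at varying concentrations. After 2 h with MTT, formazan was extracted in DMSO and read at 550 nm. IC50 was taken from the mean of four wells.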
As usually defined, the IC50 is the concentration needed to halve the response being measured. In the case of `CC(=O)O[C@@H]1C[C@H](O[C@H]2CC[C@@]3(C)[C@H](CC[C@@H]4[C@@H]3CC[C@]3(C)[C@@H](C5=CC(=O)OC5)CC[C@]43O)C2)O[C@H](C)[C@H]1O[C@@H]1O[C@H](CO[C@@H]2O[C@H](CO)[C@@H](O)[C@H](O)[C@H]2O)[C@@H](O)[C@H](O)[C@H]1O`, the IC50 stood at 590 nM.

Consider `CO[C@@H]1C[C@H](O[C@H]2CC[C@@]3(C)[C@H](CC[C@@H]4[C@@H]3CC[C@]3(C)[C@@H](C5=CC(=O)OC5)CC[C@]43O)C2)O[C@H](C)[C@H]1O[C@@H]1O[C@H](CO[C@@H]2O[C@H](CO)[C@@H](O)[C@H](O)[C@H]2O)[C@@H](O)[C@H](O)[C@H]1O` [ECHUJIN], for which half-maximal inhibition (IC50) required 55 nM.

Compound `C[C@]12CC[C@H](O)C[C@H]1CC[C@@H]1[C@@H]2CC[C@]2(C)[C@@H](C3=CC(=O)OC3)CC[C@]12O` [DIGITOXIGENIN] came in with an IC50 of 1500 nM. This IC50 is about 27-fold higher than that of the compound before.

`C[C@H]1O[C@@H](O[C@H]2CC[C@]3(C)[C@H]4CC[C@]5(C)[C@@H](C6=CC(=O)OC6)CC[C@]5(O)[C@@H]4CC[C@]3(O)C2)C[C@@H](O)[C@@H]1O` displayed a 50% inhibitory concentration (IC50) of 93 nM. Against the preceding compound, the IC50 is about 16-fold lower.

As to `C[C@H]1O[C@@H](O[C@@H]2C[C@H]3CC[C@@H]4[C@H](CC[C@]5(C)[C@@H](C6=CC(=O)OC6)CC[C@]45O)[C@@]3(C)[C@H](O)C2)C[C@@H](O)[C@@H]1O`, the midpoint of inhibition, the IC50, lay at 1100 nM.

As for `CC(=O)O[C@H]1C[C@]2(O)[C@@H]3CC[C@@H]4C[C@@H](O[C@H]5C[C@@H](O)[C@H](O[C@@H]6O[C@H](CO)[C@@H](O)[C@H](O)[C@H]6O)[C@@H](C)O5)CC[C@]4(C)[C@H]3CC[C@]2(C)[C@H]1C1=CC(=O)OC1` [SUBALPINOSIDE], the half-maximal inhibitory concentration (IC50) worked out at 180 nM.

Take `C[C@]12CC[C@H](O)C[C@@]1(O)CC[C@@H]1[C@@H]2CC[C@]2(C)[C@@H](C3=CC(=O)OC3)CC[C@]12O` [PERIPLOGENIN]: the half-maximal inhibitory concentration (IC50) came out at 810 nM.

With `C[C@H]1O[C@@H](O[C@H]2CC[C@@]3(C)[C@H](CC[C@@H]4[C@@H]3CC[C@]3(C)[C@@H](C5=CC(=O)OC5)CC[C@]43O)C2)C[C@@H](O)[C@@H]1O[C@@H]1O[C@H](CO[C@@H]2O[C@H](CO)[C@@H](O)[C@H](O)[C@H]2O)[C@@H](O)[C@H](O)[C@H]1O`, 54 nM corresponded to half-maximal inhibition (IC50).

Compound `O=c1[nH]cc(F)c(=O)[nH]1` [FLUOROURACIL] gave a 50% inhibitory concentration (IC50) of 3700 nM. This IC50 lies about 69-fold higher than the previous one.

As for `C[C@]12CC[C@H](O[C@@H]3O[C@H](CO)[C@@H](O)[C@H](O)[C@H]3O[C@@H]3O[C@H](CO)[C@@H](O)[C@H](O)[C@H]3O)C[C@H]1CC[C@@H]1[C@@H]2CC[C@]2(C)[C@@H](C3=CC(=O)OC3)CC[C@]12O` [DIGITOXIGENIN SOPHOROSIDE], it took 460 nM to reach half-maximal inhibition (IC50).

As to `C[C@H]1O[C@@H](O[C@H]2CC[C@]3(C)[C@H]4CC[C@]5(C)[C@@H](C6=CC(=O)OC6)CC[C@]5(O)[C@@H]4CC[C@]3(O)C2)C[C@@H](O)[C@@H]1O[C@@H]1O[C@H](CO)[C@@H](O)[C@H](O)[C@H]1O` [CORCHORUSOSIDE C], it took 92 nM to reach half-maximal inhibition (IC50).

Consider `COc1cccc2c1C(=O)c1c(O)c3c(c(O)c1C2=O)C[C@@](O)(C(=O)CO)C[C@@H]3O[C@H]1C[C@H](N)[C@H](O)[C@H](C)O1` [DOXORUBICIN], for which it took 59 nM to reach half-maximal inhibition (IC50).

For `C[C@]12[C@H](CC[C@@H]3[C@@H]1CC[C@]1(C)[C@@H](C4=CC(=O)OC4)CC[C@]31O)C[C@@H](O)C[C@H]2O` [ACOVENOSIGENIN A], half-maximal inhibition (IC50) was put at 1200 nM.

In the case of `CO[C@@H]1C[C@H](O[C@H]2CC[C@]3(C)[C@H]4CC[C@]5(C)[C@@H](C6=CC(=O)OC6)CC[C@]5(O)[C@@H]4CC[C@]3(O)C2)O[C@H](C)[C@H]1O` [PERIPLOCYMARIN], the IC50 came to 96 nM.

In the case of `CO[C@@H]1[C@@H](O)[C@H](O[C@@H]2[C@@H](C)O[C@@H](O[C@H]3CC[C@@]4(C)[C@H](CC[C@@H]5[C@@H]4CC[C@]4(C)[C@@H](C6=CC(=O)OC6)CC[C@]54O)C3)C[C@H]2OC)O[C@H](C)[C@H]1O[C@@H]1O[C@H](CO[C@@H]2O[C@H](CO)[C@@H](O)[C@H](O)[C@H]2O)[C@@H](O)[C@H](O)[C@H]1O`, inhibition was half-maximal at 220 nM (IC50).

Compound `C[C@]12CC[C@H](O[C@@H]3O[C@H](CO)[C@@H](O)[C@H](O)[C@H]3O)C[C@@]1(O)CC[C@@H]1[C@@H]2CC[C@]2(C)[C@@H](C3=CC(=O)OC3)CC[C@]12O` [PERIPLOGENIN GLUCOSIDE] yielded a half-inhibitory concentration (IC50) of 160 nM. This IC50 and that of the compound before are within 1.5-fold of each other.

With `CO[C@@H]1[C@@H](O)[C@H](O[C@H]2CC[C@]3(C)[C@H]4CC[C@]5(C)[C@@H](C6=CC(=O)OC6)CC[C@]5(O)[C@@H]4CC[C@]3(O)C2)O[C@H](C)[C@H]1O[C@@H]1O[C@H](CO)[C@@H](O)[C@H](O)[C@H]1O`, 670 nM corresponded to half-maximal inhibition (IC50).

`C[C@]12CC[C@H](O[C@@H]3O[C@H](CO[C@@H]4O[C@H](CO)[C@@H](O)[C@H](O)[C@H]4O)[C@@H](O)[C@H](O)[C@H]3O)C[C@H]1CC[C@@H]1[C@@H]2CC[C@]2(C)[C@@H](C3=CC(=O)OC3)CC[C@]12O` [DIGITOXIGENIN GENTIOBIOSIDE] registered a half-maximal inhibitory concentration (IC50) of 1600 nM. Against the preceding compound, the IC50 is about 2.4-fold higher.
